Reference: ChEMBL document CHEMBL4145612, “Phenolic Constituents Isolated from the Twigs of Cinnamomum cassia and Their Potential Neuroprotective Effects” (J Nat Prod, 2018)

Tested on: SH-SY5Y
Experiment: Neuroprotective activity against tunicamycin-induced cell death in human SH-SY5Y cells pretreated for 6 hrs followed by tunicamycin addition measured after 48 hrs by MTT assay
Format: functional, cell-based
Method in brief: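 SH-SY5Y cells grown in DMEM/High Glucose:F12 (1:1) with 10% FBS at 37 °C, 5% CO2, seeded 4 × 10^3/well and left 12 h. Compounds given at 25, 50 and 100 μM for 6 h, then tunicamycin added for 48 h. Medium replaced; MTT 0.5 mg/mL final, 4 h at 37 °C; absorbance 570 nm. Salubrinal 40 μM as positive control; three independent experiments, means ± SEM; EC50 derived.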

Q: For COc1ccc([C@@H]2C(=O)OC[C@H]2c2ccc(O)c(OC)c2)cc1, which Activity is on record?
A: Dose-dependent effect

Q: What about the EC50 of the same molecule?
A: 21 to 75 µM

Q: Which Activity does the source give for COc1cc([C@H](OC)[C@@H]2CO[C@@H](c3cc(OC)c(O)c(OC)c3)[C@@H]2COC(C)=O)cc(OC)c1O here?
A: Dose-dependent effect

Q: And the EC50?
A: 21 to 75 µM

Q: What does the source list for C=CCc1cc(O)c(-c2c(OC)cc([C@@H]3OO[C@@H]3CO)cc2OC)c(OC)c1?
A: Activity: Dose-dependent effect; EC50: 21 to 75 µM

Q: O=C1OC[C@@H](c2ccc(O)c(O)c2)[C@@H]1c1ccc(O)cc1 was tested. Which Activity did it give?
A: Dose-dependent effect

Q: What about the EC50 of the same molecule?
A: 21 to 75 µM

Q: For COc1ccc([C@@H]2C(=O)OC[C@H]2c2ccc3c(c2)OCO3)cc1, which Activity is on record?
A: Dose-dependent effect

Q: And the EC50?
A: 21 to 75 µM

Q: With C=CCc1cc(O)c(-c2c(OC)cc([C@H]3OO[C@H]3CO)cc2OC)c(OC)c1 as the molecule, how does the Activity read?
A: Dose-dependent effect

Q: What about the EC50 of the same molecule?
A: 21 to 75 µM

Q: Which results are given for OC[C@H]1O[C@@H](OC/C=C/c2ccccc2)[C@H](O)[C@@H](O)[C@@H]1O?
A: Activity: Dose-dependent effect; EC50: 21 to 75 µM

Q: What does the source list for O=C(CCc1ccccc1)OC/C=C/c1ccccc1?
A: Activity: Dose-dependent effect; EC50: 21 to 75 µM
